Measured values published in ChEMBL document CHEMBL1177758, “Anti-neuroinflammatory activity of 1,5-benzodiazepine derivatives” (Bioorg Med Chem Lett, 2010).
Calls of active or inactive are those of the source. No cut-off for these calls is given here.

Assays:
BV-2 [1] = assay: Antiinflammatory activity in mouse BV2 cells assessed as inhibition of LPS-induced NO production after 24 hrs by Griess reaction; assay type: functional, cell-based; details: BV-2, 24 h
In short: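 Murine BV-2 microglia stimulated with LPS at 100 ng/ml for 24 h with or without compound. Nitrite, a soluble oxidation product of NO, was measured in the culture medium by Griess reaction.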

BV-2 [2] = assay: Antiinflammatory activity in mouse BV2 cells assessed as inhibition of LPS-induced NO production at 10 uM after 24 hrs by Griess reaction; assay type: functional; details: BV-2, 24 h
In short: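 BV-2 microglial cells were activated with 100 ng/ml LPS for 24 h with compound at 10 µM. Medium nitrite was measured by Griess reaction. The value is mean inhibition of NO production relative to the LPS control, from three experiments.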

[3] = molecular target: T1, Nitric oxide synthase, inducible (Mus musculus) (UniProt P29477); assay: Inhibition of iNOS activity in LPS-stimulated mouse BV2 cells after 12 hrs; assay type: cell-based; details: BV-2
T1 sequence (whole entry): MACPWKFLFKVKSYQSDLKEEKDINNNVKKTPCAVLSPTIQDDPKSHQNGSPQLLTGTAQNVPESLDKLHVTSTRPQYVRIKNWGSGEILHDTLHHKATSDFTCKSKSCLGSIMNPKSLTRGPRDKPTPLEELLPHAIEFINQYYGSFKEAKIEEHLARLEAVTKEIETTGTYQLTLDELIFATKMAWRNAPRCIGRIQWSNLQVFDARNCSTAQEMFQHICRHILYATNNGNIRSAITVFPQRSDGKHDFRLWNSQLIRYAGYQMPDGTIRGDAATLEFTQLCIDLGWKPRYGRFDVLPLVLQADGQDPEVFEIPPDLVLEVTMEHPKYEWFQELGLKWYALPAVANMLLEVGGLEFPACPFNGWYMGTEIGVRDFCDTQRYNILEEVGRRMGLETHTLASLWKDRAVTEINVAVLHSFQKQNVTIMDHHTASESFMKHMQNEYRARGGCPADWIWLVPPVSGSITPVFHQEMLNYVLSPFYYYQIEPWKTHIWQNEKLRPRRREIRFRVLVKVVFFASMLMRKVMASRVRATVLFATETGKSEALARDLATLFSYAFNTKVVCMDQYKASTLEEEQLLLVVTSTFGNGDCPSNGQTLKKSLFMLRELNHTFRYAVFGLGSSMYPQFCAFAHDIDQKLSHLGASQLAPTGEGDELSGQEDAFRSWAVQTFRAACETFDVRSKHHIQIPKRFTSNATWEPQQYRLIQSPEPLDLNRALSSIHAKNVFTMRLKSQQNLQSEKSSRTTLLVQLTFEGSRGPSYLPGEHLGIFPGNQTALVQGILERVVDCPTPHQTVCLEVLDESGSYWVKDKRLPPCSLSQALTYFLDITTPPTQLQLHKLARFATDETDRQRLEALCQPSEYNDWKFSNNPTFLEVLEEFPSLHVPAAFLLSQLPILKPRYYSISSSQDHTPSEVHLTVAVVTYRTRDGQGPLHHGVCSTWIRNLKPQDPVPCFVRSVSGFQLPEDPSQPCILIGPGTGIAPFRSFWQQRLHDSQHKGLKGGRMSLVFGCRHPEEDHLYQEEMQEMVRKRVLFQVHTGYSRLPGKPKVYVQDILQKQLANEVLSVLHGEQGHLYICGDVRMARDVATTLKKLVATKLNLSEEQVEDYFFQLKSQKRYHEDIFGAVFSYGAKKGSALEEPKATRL
In short: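 Intact-cell iNOS activity assay. BV-2 cells (4 × 10⁶) were pre-induced with LPS at 100 ng/ml for 12 h, washed twice with PBS, then replated at 2 × 10⁶ cells/well. They were incubated with various compound concentrations for a further 12 h. Supernatant NO was read by Griess reaction.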

BV-2 [4] = assay: Antiinflammatory activity in mouse BV2 cells assessed as inhibition of LPS-induced iNOS protein expression at 10 uM after 6 hrs by Western blotting
[5] = Cytotoxicity against mouse BV2 cells; assay type: cell-based, BV-2; details: read-out: INH
In short: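 Viability of murine BV-2 microglia, stimulated with LPS at 100 ng/ml for 24 h with or without compound, was measured by MTT assay.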

| Structure (SMILES) | IC50 (BV-2 [1]) | inhibition [3] | inhibition at 10 µM (BV-2 [2]) | inhibition (BV-2 [4]) | cytotoxicity [5] |
| --- | --- | --- | --- | --- | --- |
| CC1(c2cccc(Cl)c2)CC(c2cccc(Cl)c2)=Nc2ccccc2N1 (configuration not stated) | 23.2 µM | – | 21.2% | – | – |
| CC1(c2ccccc2[N+](=O)[O-])CC(c2ccccc2[N+](=O)[O-])=Nc2ccccc2N1 (configuration not stated) | 23.2 µM | – | 24.9% | – | – |
| CC1(c2ccsc2)CC(c2ccsc2)=Nc2ccccc2N1 (configuration not stated) | 35.2 µM | – | 13.2% | – | – |
| CC1(c2ccc(Cl)cc2)CC(c2ccc(Cl)cc2)=Nc2ccccc2N1 (configuration not stated) | – | – | 28.2% | – | 28.2% |

More lines, main results first:

| IC50 (BV-2 [1]) | inhibition [3] | Structure (SMILES) | inhibition at 10 µM (BV-2 [2]) | inhibition (BV-2 [4]) | cytotoxicity [5] |
| --- | --- | --- | --- | --- | --- |
| 7 µM | Active | CC1(c2cccs2)CC(c2cccs2)=Nc2ccccc2N1 (configuration not stated) | 70.3% | inactive | – |
| 16.6 µM | – | CC(C)C1=Nc2ccccc2NC(C)(C(C)C)C1 (configuration not stated) | 26.3% | – | – |
| 9.4 µM | – | CC1(c2ccccc2)CC(c2ccccc2)=Nc2ccccc2N1 (configuration not stated) | 59.8% | – | – |
| 15.2 µM | – | CCC1=Nc2ccccc2NC(C)(CC)C1 (configuration not stated) | 27.4% | – | – |
| 14 µM | – | Cc1ccc(C2=Nc3ccccc3NC(C)(c3ccc(C)cc3)C2)cc1 (configuration not stated) | 34.6% | – | – |
| 14.3 µM | – | CC1=Nc2ccccc2NC(C)(C)C1 | 28.6% | – | – |
